Measurements of several laboratories.
Lines come from different studies, so protocols differ.
Target: Serine/threonine-protein kinase OSR1 (OXSR1, Homo sapiens, UniProt O95747)

SMILES	assay	setting	remaining binding [%]
O=S(=O)(NC1CCC(c2cc(F)ccc2F)(S(=O)(=O)c2ccc(Cl)cc2)CC1)C(F)(F)F (stereo not shown)	cell-free assay, competition with immobilised ligand	1 µM	91
COc1cnc(Nc2cccc(S(N)(=O)=O)c2)nc1N1CCN(c2ccccc2)C(=O)C1	binding, competition with immobilised ligand	1 µM	100
CN(CCCC(F)(F)F)c1nccc(-c2cnn3ncccc23)n1	binding	1 µM	100
Nc1ncc2c(n1)-c1c([nH]c3ccc(C#CC4CC4)cc13)CCCC2	binding, competition with immobilised ligand	1 µM	86
CS(=O)(=O)c1cc(C2(NC(=O)c3cncc4c3cnn4-c3ccc(F)cc3)CC2)ccn1	cell-free assay, competition with immobilised ligand	1 µM	85
C[C@@H]1CCN(c2nccc(-c3cnn4ncccc34)n2)C1	binding	1 µM	75
CO[C@H]1CC[C@H](CNc2ccc(S(=O)(=O)NC(=O)c3ccc(N4CCN(CC5=C(c6ccc(Cl)cc6)CC(C)(C)CC5)CC4)cc3Oc3cnc4[nH]ccc4c3)cc2[N+](=O)[O-])CC1	cell-free assay, competition with immobilised ligand	1 µM	76
CN(C)c1ncc(F)c(-c2cnn3ncccc23)n1	binding	1 µM	95
C[C@H](c1cccc(C#N)c1)n1cc(Cl)cc(C(N)=O)c1=N	cell-free assay, competition with immobilised ligand	1 µM	81
O=C(c1ccc(Nc2ncc(Cl)c(-c3ccc(Cl)s3)n2)cc1)N1CCC(N2CCCC2)CC1	binding, competition with immobilised ligand	1 µM	87
COc1ccnn2ncc(-c3ccnc(N(C)C)n3)c12	binding	1 µM	87
COc1ncc2cc3ccccc3nc2c1C#N	cell-free assay, competition with immobilised ligand	5 µM	100
C[C@@H]1CN(c2cc(-c3nn(C)c4ccc(OC5(C)CC5)cc34)ncn2)C[C@H](C)O1	cell-free assay, competition with immobilised ligand	1 µM	93
N[C@@H]1CCN(c2nccc(-c3cnn4ncccc34)n2)C1	binding	1 µM	100
Cc1cnc(Nc2ccc(C(=O)N3CCC(N4CCCC4)CC3)cc2)nc1-c1cc2ccccc2s1	binding, competition with immobilised ligand	1 µM	81
FC(F)(F)Oc1cccc(-c2cnc3ccc(-c4ccncc4)nn23)c1	cell-free assay, competition with immobilised ligand	5 µM	82
O=C(NCC1CCOCC1)c1n[nH]cc1NC(=O)c1c(F)cccc1F	binding, competition with immobilised ligand	1 µM	73
C[C@H](c1ccc(F)cc1)N(Cc1cccc(C(=O)O)c1)C(=O)c1cnc2ccccc2c1	cell-free assay, competition with immobilised ligand	1 µM	100
CCN1CCN(Cc2ccc(C(=O)Nc3ccc(C)c(Oc4ccc5c(c4)CC(=O)N5)c3)cc2C(F)(F)F)CC1	binding, competition with immobilised ligand	1 µM	97
CN(c1nccc(-c2cnn3ncccc23)n1)C1CC1	binding	1 µM	100
NS(=O)(=O)c1cc(NC(=O)Cc2ccccc2)ccc1Oc1cccc(Cl)c1	cell-free assay, competition with immobilised ligand	1 µM	78
O=C(c1ccc(Nc2ncc(Cl)c(-c3cc4ccccc4s3)n2)cc1)N1CCC(N2CCCC2)CC1	binding, competition with immobilised ligand	1 µM	74
